According to ChEMBL document CHEMBL4814031, “In pursuit of a selective hepatocellular carcinoma therapeutic agent: Novel thalidomide derivatives with antiproliferative, antimigratory and STAT3 inhibitory properties” (Eur J Med Chem, 2021):
Active and inactive are the calls of the source. The calls are words filed in the database; no cut-off is given here.

Key:
[1] = Antiproliferative activity against mouse BMOL-NT cells assessed as cell growth by measuring doubling time at 10 uM measured every 4 hrs for 3 days by IncuCyte zoom live cell analysis (reference value: 18 to 19 hrs); format: cell-based; details: 72 h, time 3 day
[2] = Antiproliferative activity against mouse BMOL-NT cells assessed as change in doubling time at 10 uM measured every 4 hrs for 3 days by IncuCyte zoom live cell analysis relative to control; format: cell-based; details: 72 h, time 3 day
BMOL-T [3] = assay: Effect on STAT3 expression in mouse BMOL-T cells at 10 uM by AlphaLISA assay; format: functional, cell-based
Outline: (§1)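 AlphaLISA in BMOL-T cells treated at 10 µM with 0.1% DMSO vehicle as control. Read as normalised fluorescence for total STAT3, or as the ratio of total STAT3 to p-STAT3. n ≥ 3, SEM. Significance by ANOVA with Dunnett's test.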

[4] = Antiproliferative activity against mouse BMOL-T cells assessed as cell growth by measuring doubling time at 10 uM measured every 4 hrs for 3 days by IncuCyte zoom live cell analysis (reference value: 14.3 to 15 hrs); format: functional; details: time 3 day
[5] = target: Signal transducer and activator of transcription 3 (Mus musculus) (UniProt P42227); assay: Inhibition of STAT3 phosphorylation in mouse BMOL-T cells at 10 uM by AlphaLISA assay; format: cell-based; outline: as §1
Chain of Signal transducer and activator of transcription 3 (Mus musculus) (P42227 whole entry): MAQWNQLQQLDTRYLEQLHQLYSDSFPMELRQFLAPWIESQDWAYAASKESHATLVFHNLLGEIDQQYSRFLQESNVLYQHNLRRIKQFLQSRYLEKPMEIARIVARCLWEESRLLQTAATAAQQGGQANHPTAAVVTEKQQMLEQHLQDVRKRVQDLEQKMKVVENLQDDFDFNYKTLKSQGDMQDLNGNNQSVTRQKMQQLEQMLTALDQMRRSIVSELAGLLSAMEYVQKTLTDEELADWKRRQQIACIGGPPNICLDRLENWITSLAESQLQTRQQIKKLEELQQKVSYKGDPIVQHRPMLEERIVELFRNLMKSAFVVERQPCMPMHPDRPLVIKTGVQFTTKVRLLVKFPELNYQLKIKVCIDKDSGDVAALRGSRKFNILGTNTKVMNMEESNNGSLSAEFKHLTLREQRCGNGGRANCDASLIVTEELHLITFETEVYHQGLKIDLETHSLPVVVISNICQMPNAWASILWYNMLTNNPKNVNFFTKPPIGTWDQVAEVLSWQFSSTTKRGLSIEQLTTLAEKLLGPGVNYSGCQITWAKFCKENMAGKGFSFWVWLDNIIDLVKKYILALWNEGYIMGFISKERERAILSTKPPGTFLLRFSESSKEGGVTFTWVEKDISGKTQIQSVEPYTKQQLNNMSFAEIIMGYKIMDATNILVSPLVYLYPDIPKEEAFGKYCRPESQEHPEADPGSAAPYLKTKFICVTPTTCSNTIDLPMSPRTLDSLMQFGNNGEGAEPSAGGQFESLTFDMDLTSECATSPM

[6] = Antiproliferative activity against mouse BMOL-T cells assessed as change in doubling time at 10 uM measured every 4 hrs for 3 days by IncuCyte zoom live cell analysis relative to control; format: functional; details: time 3 day
BMOL-T [7] = assay: Antiproliferative activity against mouse BMOL-T cells assessed as cell growth inhibition at 10 uM measured every 4 hrs for 3 days by IncuCyte zoom live cell analysis relative to control; format: functional; details: time 3.0 day
[8] = Antiproliferative activity against mouse BMOL-NT cells assessed as cell growth inhibition at 10 uM measured every 4 hrs for 3 days by IncuCyte zoom live cell analysis relative to control; format: cell-based; details: time 3 day; for inhibition at 72 h, 10 µM: BMOL-NT cells
[9] = Selectivity for antiproliferative activity against mouse BMOL-T cells over mouse BMOL-NT cells at 10 uM measured every 4 hrs for 3 days by IncuCyte zoom live cell analysis; details: time 3 day
[10] = Inhibition of Akt phosphorylation in mouse BMOL-NT cells assessed as change in phosphorylated Akt level at 10 uM incubated for 6 hrs by immunofluorescent assay relative to control; format: cell-based; parameters: scale not given: the % may be the effect or the level left
Outline: (§2)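 BMOL cells in supplemented Williams' E medium were treated 6 h with compound or 0.1% DMSO vehicle. Fixed in 4% PFA, permeabilised with 0.1% Triton X-100, blocked, then incubated 18 h with anti-phospho-p65, -Akt or -STAT3, then secondary antibody 1 h and Hoechst. High-content imaging of per-cell intensity and nuclear:whole-cell ratio. Mean of two experiments, SD.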

[11] = Antimigratory activity against mouse BMOL-T cells assessed as inhibition of cell migration at 10 uM incubated for 16 hrs by scratch wound healing assay relative to control; format: functional
Outline: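 Wound healing in BMOL-T cells plated at 20,000/well in supplemented Williams' E medium and grown 24 h. Wounds made with a Woundmaker, then medium replaced with fresh medium holding compound or 0.1% DMSO vehicle. Live-cell imaging every 2 h over 24 h, read as average wound width (µm). n = 3, SEM.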

[12] = target: Transcription factor p65 (Mus musculus) (UniProt Q04207); assay: Inhibition of NFkB p65 nuclear translocation in mouse BMOL-T cells assessed as change in nuclear p65 level at 10 uM incubated for 6 hrs by immunofluorescent assay relative to control; format: subcellular; parameters: scale not given: the % may be the effect or the level left; details: Nucleus; outline: as §2
Chain of Transcription factor p65 (Mus musculus) (Q04207 whole entry): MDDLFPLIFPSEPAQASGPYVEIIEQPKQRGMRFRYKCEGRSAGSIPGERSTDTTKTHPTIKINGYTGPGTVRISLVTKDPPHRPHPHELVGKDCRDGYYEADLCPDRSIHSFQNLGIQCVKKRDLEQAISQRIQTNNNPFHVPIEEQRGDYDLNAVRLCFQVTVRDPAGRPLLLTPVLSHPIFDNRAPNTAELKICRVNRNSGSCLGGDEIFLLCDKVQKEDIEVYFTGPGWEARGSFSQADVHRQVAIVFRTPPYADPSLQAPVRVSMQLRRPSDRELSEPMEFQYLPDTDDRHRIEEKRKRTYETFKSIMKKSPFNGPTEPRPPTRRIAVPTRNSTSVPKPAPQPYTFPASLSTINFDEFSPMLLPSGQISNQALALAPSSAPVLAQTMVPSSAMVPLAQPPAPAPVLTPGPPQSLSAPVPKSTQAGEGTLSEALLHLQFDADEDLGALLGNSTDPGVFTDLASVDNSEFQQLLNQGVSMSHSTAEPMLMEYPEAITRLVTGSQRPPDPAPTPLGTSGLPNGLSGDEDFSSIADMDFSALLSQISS

Transcription factor p65 [13] = target: T1, Transcription factor p65 (Mus musculus, UniProt Q04207); assay: Inhibition of NFkB p65 phosphorylation in mouse BMOL-NT cells assessed as change in phosphorylated p65 level at 10 uM incubated for 6 hrs by immunofluorescent assay relative to control; format: cell-based; parameters: scale not given: the % may be the effect or the level left; outline: as §2
T1 sequence (Q04207 whole entry): as above

[14] = target: Signal transducer and activator of transcription 3 (Mus musculus) (UniProt P42227); assay: Inhibition of STAT3 phosphorylation in mouse BMOL-T cells assessed as change in phosphorylated STAT3 level at 10 uM incubated for 6 hrs by immunofluorescence assay relative to control; format: cell-based; parameters: scale not given: the % may be the effect or the level left; outline: as §2
[15] = target: Signal transducer and activator of transcription 3 (Mus musculus) (UniProt P42227); assay: Inhibition of STAT3 phosphorylation in mouse BMOL-T cells assessed as change in nuclear phosphorylated STAT3 level at 10 uM incubated for 6 hrs by immunofluorescence assay relative to control; format: subcellular; parameters: scale not given: the % may be the effect or the level left; details: Nucleus; outline: as §2
BMOL-T [16] = assay: Inhibition of Akt phosphorylation in mouse BMOL-T cells assessed as change in nuclear phosphorylated Akt level at 10 uM incubated for 6 hrs by immunofluorescent assay relative to control; format: subcellular; parameters: scale not given: the % may be the effect or the level left; details: Nucleus; outline: as §2
[17] = Inhibition of Akt phosphorylation in mouse BMOL-NT cells assessed as change in nuclear phosphorylated Akt level at 10 uM incubated for 6 hrs by immunofluorescent assay relative to control; format: subcellular, Nucleus; parameters: scale not given: the % may be the effect or the level left; outline: as §2
BMOL-T [18] = assay: Inhibition of Akt phosphorylation in mouse BMOL-T cells assessed as change in phosphorylated Akt level at 10 uM incubated for 6 hrs by immunofluorescent assay relative to control; format: cell-based; parameters: scale not given: the % may be the effect or the level left; outline: as §2
[19] = target: Transcription factor p65 (Mus musculus) (UniProt Q04207); assay: Inhibition of NFkB p65 phosphorylation in mouse BMOL-T cells assessed as change in phosphorylated p65 level at 10 uM incubated for 6 hrs by immunofluorescent assay relative to control; format: cell-based; parameters: scale not given: the % may be the effect or the level left; outline: as §2
[20] = target: T2, Signal transducer and activator of transcription 3 (Mus musculus, UniProt P42227); assay: Inhibition of STAT3 phosphorylation in mouse BMOL-NT cells assessed as change in phosphorylated STAT3 level at 10 uM incubated for 6 hrs by immunofluorescence assay relative to control; format: cell-based; parameters: scale not given: the % may be the effect or the level left; outline: as §2
T2 sequence (P42227 whole entry): as the sequence (P42227 whole entry) above

[21] = target: T2, Signal transducer and activator of transcription 3; assay: Inhibition of STAT3 phosphorylation in mouse BMOL-NT cells assessed as change in nuclear phosphorylated STAT3 level at 10 uM incubated for 6 hrs by immunofluorescence assay relative to control; format: subcellular, Nucleus; parameters: scale not given: the % may be the effect or the level left; outline: as §2
Transcription factor p65 [22] = target: T1, Transcription factor p65; assay: Inhibition of NFkB p65 nuclear translocation in mouse BMOL-NT cells assessed as change in nuclear p65 level at 10 uM incubated for 6 hrs by immunofluorescent assay relative to control; format: subcellular, Nucleus; parameters: scale not given: the % may be the effect or the level left; outline: as §2

SMILES | Time [1] [h] | Time [4] [h] | Activity [6] [%] | Activity (BMOL-T [7]) | further results
CN1C(=O)CCC(N2C(=O)c3cccc(Sc4ccc(C(C)(C)C)cc4)c3C2=O)C1=O (stereo unspecified) | 24 | 16.3 | 14 | – | Activity [2]: 26%; Activity (BMOL-T [3]): inactive; inhibition [5]: inactive
CCc1ccc(Nc2cccc3c2C(=O)N(C2CCC(=O)NC2=O)C3=O)cc1 (stereo unspecified) | – | – | – | Active | inhibition at 72 h, 10 µM [8]: ≤ 10%
Nc1cccc2c1C(=O)N(C1CCC(=O)NC1=O)C2=O (stereo unspecified) [POMALIDOMIDE] | 18 | 15 | – | – | –
O=C1CCC(N2C(=O)c3cccc(Sc4ccc(C(F)(F)F)cn4)c3C2=O)C(=O)N1 (stereo unspecified) | – | – | – | inactive | –
CNC(=O)c1cc(Oc2ccc(NC(=O)Nc3ccc(Cl)c(C(F)(F)F)c3)cc2)ccn1 [SORAFENIB] | 50 | 71 | 382 | – | Activity [2]: 181%; Selectivity ratio [9]: 2.1
CC(C)c1ccc(Sc2cccc3c2C(=O)N(C2CCC(=O)NC2=O)C3=O)cc1 (stereo unspecified) | 17.2 | 16.2 | 19 | – | Activity [2]: 3%
CC(C)c1ccc(Cc2cccc3c2C(=O)N(C2CCC(=O)NC2=O)C3=O)cc1 (stereo unspecified) | 17.5 | 17 | 17 | – | –
O=C1CCC(N2C(=O)c3cccc(Nc4ccc(O)cc4)c3C2=O)C(=O)N1 (stereo unspecified) | – | – | – | Active | –
Nc1cccc2c1CN(C1CCC(=O)NC1=O)C2=O (stereo unspecified) [LENALIDOMIDE] | 18 | 15 | – | – | Activity [10]: 0%; inhibition at 10 µM [11]: 20%; Activity [12]: 7%; Activity (Transcription factor p65 [13]): 13%; Activity [14]: -4%; Activity [15]: 3%; Activity (BMOL-T [3]): inactive; Activity (BMOL-T [16]): -16%; Activity [17]: -6%; Activity (BMOL-T [18]): -9%; Activity [19]: -5%; Activity [20]: 2%; Activity [21]: -3%; Activity (Transcription factor p65 [22]): -9%
O=C1CCC(N2C(=O)c3cccc(Sc4ccc5ccccc5n4)c3C2=O)C(=O)N1 (stereo unspecified) | – | – | – | – | Activity ([8]; bmol-nt, 72 h, 10 µM): Non-Toxic
CCCc1ccc(Nc2cccc3c2C(=O)N(C2CCC(=O)NC2=O)C3=O)cc1 (stereo unspecified) | – | – | – | Active | –
O=C1CCC(N2C(=O)c3cccc(Sc4ccccc4)c3C2=O)C(=O)N1 (stereo unspecified) | 16.8 | 13.8 | 2 | – | Activity [2]: 1%
Cc1ccc(Nc2cccc3c2C(=O)N(C2CCC(=O)NC2=O)C3=O)cc1 (stereo unspecified) | – | – | – | inactive | –
CCCCc1ccc(Nc2cccc3c2C(=O)N(C2CCC(=O)NC2=O)C3=O)cc1 (stereo unspecified) | – | – | – | Active | inhibition at 72 h, 10 µM [8]: ≤ 10%
O=C1CCC(N2C(=O)c3ccc(Nc4ccccc4)cc3C2=O)C(=O)N1 (stereo unspecified) | 17.4 | 14.7 | 4 | – | –
O=C1CCC(N2C(=O)c3cccc(Oc4ccccc4)c3C2=O)C(=O)N1 (stereo unspecified) | 16.9 | 14.3 | 6 | – | –
CN(C)c1ccc(Nc2cccc3c2C(=O)N(C2CCC(=O)NC2=O)C3=O)cc1 (stereo unspecified) | – | – | – | Active | –
